In ChEMBL document CHEMBL1149249 (J Med Chem, 2004):

Target: Adenosine receptor A2a (Rattus norvegicus, UniProt P30543)
Experiment: Displacement of [3H]ZM241385 from adenosine A2A receptor in rat brain membrane
Type: cell membranes
Conditions: not given

Chain of Adenosine receptor A2a (P30543 whole entry): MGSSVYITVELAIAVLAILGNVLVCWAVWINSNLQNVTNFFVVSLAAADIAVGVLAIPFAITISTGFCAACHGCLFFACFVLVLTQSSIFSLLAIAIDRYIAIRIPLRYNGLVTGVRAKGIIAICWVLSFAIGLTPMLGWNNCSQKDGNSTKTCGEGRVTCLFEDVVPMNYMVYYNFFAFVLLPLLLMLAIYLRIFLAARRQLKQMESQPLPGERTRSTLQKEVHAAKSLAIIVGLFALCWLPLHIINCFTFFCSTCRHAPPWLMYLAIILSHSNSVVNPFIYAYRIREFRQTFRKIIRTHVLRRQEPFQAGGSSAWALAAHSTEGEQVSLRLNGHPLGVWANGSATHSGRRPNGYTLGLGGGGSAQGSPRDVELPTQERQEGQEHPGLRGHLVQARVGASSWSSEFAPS

Row | SMILES | Ki
1 | Nc1nc(NC[C@H]2CCCN2Cc2c(F)cccc2F)nc2nc(-c3ccco3)nn12 | 3.6 nM (antagonist)
2 | Nc1nc(N2CCN3CCC[C@@H]3C2)nc2nc(-c3ccco3)nn12 | 30 nM (antagonist)
3 | Nc1nc(N2CCN3CCC[C@H]3C2)nc2nc(-c3ccco3)nn12 | 46 nM (antagonist)
4 | Nc1nc(N2CCN3C[C@@H](COc4ccc5ncccc5c4)CC[C@H]3C2)nc2nc(-c3ccco3)nn12 | 0.6 nM (antagonist)
5 | Nc1nc(N2CCN3[C@@H](CO)CCC[C@H]3C2)nc2nc(-c3ccco3)nn12 (racemic) | 3 nM (antagonist)
6 | Nc1nc(NC[C@@H]2CC[C@@H]3CN(c4ncccn4)CCN3C2)nc2nc(-c3ccco3)nn12 (racemic) | 0.3 nM (antagonist)
7 | Nc1nc(N2CCN3C[C@@H](COc4ccccc4)CC[C@H]3C2)nc2nc(-c3ccco3)nn12 (racemic) | 21 nM (antagonist)
8 | Nc1nc(N2CCN3C[C@@H](COc4cccc(F)c4)CC[C@H]3C2)nc2nc(-c3ccco3)nn12 (racemic) | 0.2 nM (antagonist)
9 | Nc1nc(N2CCN3CCCCC3C2)nc2nc(-c3ccco3)nn12 (racemic) | 12 nM (antagonist)

Other lines, results leading:

Row | Ki | SMILES
10 | 71 nM (antagonist) | Nc1nc(N2CCN3C[C@H](CO)CC[C@H]3C2)nc2nc(-c3ccco3)nn12 (racemic)
11 | 110 nM (antagonist) | Nc1nc(N2CCN3[C@@H](CO)CCC[C@H]3C2)cc2nc(-c3ccco3)nn12 (racemic)
12 | 140 nM (antagonist) | Nc1nc(N2CCN3CCCCC3C2)cc2nc(-c3ccco3)nn12 (racemic)
13 | 96 nM (antagonist) | Nc1nc(N2CCN3C[C@@H](CO)CC[C@H]3C2)cc2nc(-c3ccco3)nn12 (racemic)
14 | 230 nM (antagonist) | Nc1cc(N2CCN3C[C@@H](CO)CC[C@H]3C2)nc2nc(-c3ccco3)nn12 (racemic)
15 | 38 nM (antagonist) | Nc1cc(N2CCN3CCCCC3C2)nc2nc(-c3ccco3)nn12 (racemic)
16 | 240 nM (antagonist) | Nc1nc(N2CCN3C[C@H](CO)CC[C@H]3C2)cc2nc(-c3ccco3)nn12 (racemic)
17 | 45 nM (antagonist) | Nc1nc(N2CCN3C[C@@H](CO)CC[C@H]3C2)nc2nc(-c3ccco3)nn12 (racemic)
18 | 860 nM (antagonist) | Nc1cc(N2CCN3C[C@H](CO)CC[C@H]3C2)nc2nc(-c3ccco3)nn12 (racemic)
19 | 610 nM (antagonist) | Nc1cc(N2CCN3[C@@H](CO)CCC[C@H]3C2)nc2nc(-c3ccco3)nn12 (racemic)
20 | 16 nM (antagonist) | NC[C@H]1CC[C@H]2CN(c3nc(N)n4nc(-c5ccco5)nc4n3)CCN2C1 (racemic)

Target: T1, Adenosine receptor A1 (Rattus norvegicus, UniProt P25099)
T1 sequence (P25099 whole entry): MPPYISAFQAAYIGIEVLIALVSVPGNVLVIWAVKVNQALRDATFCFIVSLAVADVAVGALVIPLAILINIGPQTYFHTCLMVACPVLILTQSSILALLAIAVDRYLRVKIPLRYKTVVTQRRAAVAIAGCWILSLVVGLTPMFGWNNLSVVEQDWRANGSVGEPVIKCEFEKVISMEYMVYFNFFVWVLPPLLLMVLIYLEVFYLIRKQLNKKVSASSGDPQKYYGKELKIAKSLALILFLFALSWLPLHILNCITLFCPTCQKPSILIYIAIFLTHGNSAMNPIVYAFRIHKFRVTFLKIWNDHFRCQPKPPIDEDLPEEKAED
Experiment: Displacement of [3h]DPCPX from adenosine A receptor in rat cerebral cortex membrane
Conditions: not given

Row | SMILES | Ki
21 | Nc1nc(NC[C@H]2CCCN2Cc2c(F)cccc2F)nc2nc(-c3ccco3)nn12 | 427 nM (antagonist)
22 | Nc1nc(N2CCN3CCC[C@@H]3C2)nc2nc(-c3ccco3)nn12 | 1200 nM
23 | Nc1nc(N2CCN3CCC[C@H]3C2)nc2nc(-c3ccco3)nn12 | > 500 nM
24 | Nc1nc(N2CCN3C[C@@H](COc4ccc5ncccc5c4)CC[C@H]3C2)nc2nc(-c3ccco3)nn12 | 3500 nM
25 | Nc1nc(N2CCN3[C@@H](CO)CCC[C@H]3C2)nc2nc(-c3ccco3)nn12 (racemic) | 1300 nM
26 | Nc1nc(NC[C@@H]2CC[C@@H]3CN(c4ncccn4)CCN3C2)nc2nc(-c3ccco3)nn12 (racemic) | 1600 nM
27 | Nc1nc(N2CCN3C[C@@H](COc4ccccc4)CC[C@H]3C2)nc2nc(-c3ccco3)nn12 (racemic) | > 500 nM
28 | Nc1nc(N2CCN3C[C@@H](COc4cccc(F)c4)CC[C@H]3C2)nc2nc(-c3ccco3)nn12 (racemic) | 3300 nM
29 | Nc1nc(N2CCN3CCCCC3C2)nc2nc(-c3ccco3)nn12 (racemic) | 860 nM (antagonist)

Further lines, results first:

Row | Ki | SMILES
30 | 6100 nM | Nc1nc(N2CCN3C[C@H](CO)CC[C@H]3C2)nc2nc(-c3ccco3)nn12 (racemic)
31 | > 500 nM | Nc1nc(N2CCN3[C@@H](CO)CCC[C@H]3C2)cc2nc(-c3ccco3)nn12 (racemic)
32 | > 500 nM | Nc1nc(N2CCN3CCCCC3C2)cc2nc(-c3ccco3)nn12 (racemic)
33 | > 500 nM | Nc1nc(N2CCN3C[C@@H](CO)CC[C@H]3C2)cc2nc(-c3ccco3)nn12 (racemic)
34 | > 500 nM | Nc1cc(N2CCN3C[C@@H](CO)CC[C@H]3C2)nc2nc(-c3ccco3)nn12 (racemic)
35 | > 500 nM | Nc1cc(N2CCN3CCCCC3C2)nc2nc(-c3ccco3)nn12 (racemic)
36 | > 1000 nM | Nc1nc(N2CCN3C[C@H](CO)CC[C@H]3C2)cc2nc(-c3ccco3)nn12 (racemic)
37 | 660 nM (antagonist) | Nc1nc(N2CCN3C[C@@H](CO)CC[C@H]3C2)nc2nc(-c3ccco3)nn12 (racemic)
38 | > 1000 nM | Nc1cc(N2CCN3C[C@H](CO)CC[C@H]3C2)nc2nc(-c3ccco3)nn12 (racemic)
39 | > 500 nM | Nc1cc(N2CCN3[C@@H](CO)CCC[C@H]3C2)nc2nc(-c3ccco3)nn12 (racemic)
40 | > 500 nM | NC[C@H]1CC[C@H]2CN(c3nc(N)n4nc(-c5ccco5)nc4n3)CCN2C1 (racemic)

Tested on: not listed separately
Experiment: Metabolic stability in rat liver microsomes at 2 uM after 15 mins
Type: ADME, Microsome
Conditions: read-out: Stability
Summary of the method: (§1)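 Test compound at 2 μM final was incubated at 37 °C with shaking in Sprague–Dawley rat liver microsomes in 66 mM potassium phosphate pH 7.4. An NADP+/glucose-6-phosphate/MgCl2/G6P dehydrogenase regenerating system was present. Aliquots taken at 0, 15, 30 and 60 min were quenched in acetonitrile containing DPCPX internal standard. Percent parent remaining was measured by LC/MS.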

Row | SMILES | remaining at 0.25 h, 2 µM [%]
41 | Cn1nc(C(F)(F)F)c(CN2CCN(c3nc(N)n4nc(-c5ccco5)nc4n3)CC2)c1Cl | 14
42 | Nc1nc(N2CCN3CCC[C@@H]3C2)nc2nc(-c3ccco3)nn12 | 67
43 | Nc1nc(N2CCN3CCC[C@H]3C2)nc2nc(-c3ccco3)nn12 | 69
44 | Nc1nc(N2CCN3C[C@@H](COc4ccc5ncccc5c4)CC[C@H]3C2)nc2nc(-c3ccco3)nn12 | 42
45 | Nc1nc(NC[C@@H]2CC[C@@H]3CN(c4ncccn4)CCN3C2)nc2nc(-c3ccco3)nn12 (racemic) | 89
46 | Nc1nc(N2CCN3C[C@@H](COc4cccc(F)c4)CC[C@H]3C2)nc2nc(-c3ccco3)nn12 (racemic) | 57

Second part, the compound after the results:

Row | remaining at 0.25 h, 2 µM [%] | SMILES
47 | 100 | Nc1nc(N2CCN3C[C@@H](CO)CC[C@H]3C2)cc2nc(-c3ccco3)nn12 (racemic)
48 | 97 | Nc1cc(N2CCN3C[C@@H](CO)CC[C@H]3C2)nc2nc(-c3ccco3)nn12 (racemic)
49 | 100 | Nc1nc(N2CCN3C[C@@H](CO)CC[C@H]3C2)nc2nc(-c3ccco3)nn12 (racemic)

Tested on: not listed separately
Experiment: Metabolic stability in rat liver microsome at 2 uM after 30 mins
Type: ADME
Conditions: liver microsomes, read-out: Stability
Summary of the method: as §1

Row | SMILES | remaining at 0.5 h, 2 µM [%]
50 | Nc1nc(N2CCN3CCC[C@@H]3C2)nc2nc(-c3ccco3)nn12 | 75
51 | Nc1nc(N2CCN3CCC[C@H]3C2)nc2nc(-c3ccco3)nn12 | 54
52 | Nc1nc(N2CCN3C[C@@H](COc4ccc5ncccc5c4)CC[C@H]3C2)nc2nc(-c3ccco3)nn12 | 25
53 | Nc1nc(NC[C@@H]2CC[C@@H]3CN(c4ncccn4)CCN3C2)nc2nc(-c3ccco3)nn12 (racemic) | 65
54 | Nc1nc(N2CCN3C[C@@H](COc4cccc(F)c4)CC[C@H]3C2)nc2nc(-c3ccco3)nn12 (racemic) | 36

Other lines, results leading:

Row | remaining at 0.5 h, 2 µM [%] | SMILES
55 | 100 | Nc1nc(N2CCN3C[C@@H](CO)CC[C@H]3C2)cc2nc(-c3ccco3)nn12 (racemic)
56 | 81 | Nc1cc(N2CCN3C[C@@H](CO)CC[C@H]3C2)nc2nc(-c3ccco3)nn12 (racemic)
57 | 100 | Nc1nc(N2CCN3C[C@@H](CO)CC[C@H]3C2)nc2nc(-c3ccco3)nn12 (racemic)

Tested on: not listed separately
Experiment: Metabolic stability in rat liver microsome at 2 uM after 60 mins
Type: ADME
Conditions: liver microsomes, read-out: Stability
Summary of the method: as §1

Row | SMILES | remaining at 1 h, 2 µM [%]
58 | Nc1nc(N2CCN3CCC[C@@H]3C2)nc2nc(-c3ccco3)nn12 | 61
59 | Nc1nc(N2CCN3CCC[C@H]3C2)nc2nc(-c3ccco3)nn12 | 36
60 | Nc1nc(N2CCN3C[C@@H](COc4ccc5ncccc5c4)CC[C@H]3C2)nc2nc(-c3ccco3)nn12 | 16
61 | Nc1nc(NC[C@@H]2CC[C@@H]3CN(c4ncccn4)CCN3C2)nc2nc(-c3ccco3)nn12 (racemic) | 43
62 | Nc1nc(N2CCN3C[C@@H](COc4cccc(F)c4)CC[C@H]3C2)nc2nc(-c3ccco3)nn12 (racemic) | 12

The next lines start with the values.

Row | remaining at 1 h, 2 µM [%] | SMILES
63 | 85 | Nc1nc(N2CCN3C[C@@H](CO)CC[C@H]3C2)cc2nc(-c3ccco3)nn12 (racemic)
64 | 51 | Nc1cc(N2CCN3C[C@@H](CO)CC[C@H]3C2)nc2nc(-c3ccco3)nn12 (racemic)
65 | 100 | Nc1nc(N2CCN3C[C@@H](CO)CC[C@H]3C2)nc2nc(-c3ccco3)nn12 (racemic)

Tested on: Mus musculus
Experiment: Reduction of haloperidol-induced catalepsy in CD1 mouse within 30 mins at 3 mg/kg, po
Type: functional
Parameters: scale not given: the % may be the effect or the level left
Conditions: not given
Summary of the method: (§2)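 Male CD-1 mice (25–30 g) received haloperidol 3 mg/kg sc. Bar test used a 4.5 cm high, 1 cm bar with a 120 s cutoff, measured every 30 min. Once baseline catalepsy was stable (about 3 h), compound or vehicle was given by oral gavage. Catalepsy was then scored every 30 min for 2 h. Analysis was one-way ANOVA with Dunnett's post hoc test.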

Row | SMILES | Activity [%]
66 | Nc1nc(N2CCN3C[C@@H](CO)CC[C@H]3C2)cc2nc(-c3ccco3)nn12 (racemic) | >50
67 | Nc1nc(N2CCN3C[C@@H](CO)CC[C@H]3C2)nc2nc(-c3ccco3)nn12 (racemic) | >50

Tested on: Mus musculus
Experiment: Reduction of haloperidol-induced catalepsy in orally dosed CD1 mouse
Type: functional
Conditions: CD1, po
Summary of the method: as §2

Row | SMILES | ED50 [mg/kg]
68 | Nc1nc(NC[C@H]2CCCN2Cc2c(F)cccc2F)nc2nc(-c3ccco3)nn12 | 10
69 | Cn1nc(C(F)(F)F)c(CN2CCN(c3nc(N)n4nc(-c5ccco5)nc4n3)CC2)c1Cl | 3

Tested on: Rattus norvegicus
Experiment: Reduction of haloperidol-induced catalepsy in orally dosed Sprague-Dawley rat
Type: functional
Conditions: po
Summary of the method: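 Male Sprague–Dawley rats (225–275 g) were given haloperidol 1 mg/kg, with bar tests every 30 min (1 cm bar, 10 cm high, 120 s maximum). After a stable cataleptic baseline at about 3 h, compound or vehicle was dosed by oral gavage. The bar test was repeated every 30 min for 2 h. Data were analyzed by one-way ANOVA with Dunnett's test.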

Row | SMILES | ED50 [mg/kg]
70 | Nc1nc(NC[C@H]2CCCN2Cc2c(F)cccc2F)nc2nc(-c3ccco3)nn12 | 10
71 | Cn1nc(C(F)(F)F)c(CN2CCN(c3nc(N)n4nc(-c5ccco5)nc4n3)CC2)c1Cl | 3
